ChEMBL document CHEMBL4602615, “Upregulation of p53 through induction of MDM2 degradation: Amino acid prodrugs of anthraquinone analogs” (Bioorg Med Chem Lett, 2020)
≈ marks a conversion by molar mass, not a printed value. Calls of active or inactive are those of the source. No cut-off for these calls is given here.

What was measured:
[1] = Aqueous solubility of compound in PBS buffer at pH 7.4 by HPLC analysis; type: physicochemical
[2] = Prodrug conversion in PBS buffer assessed as half life at pH 7.4 and 37 degC by HPLC analysis; type: physicochemical
[3] = Prodrug conversion assessed as porcine liver Esterase-mediated compound hydrolysis by measuring half life by HPLC analysis; type: ADME, Sus scrofa; conditions: pig, isolated protein
How it was run: (§1)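 Amino-acid ester prodrugs incubated with the hydrolytic enzyme in PBS, pH 7.4, at 37 °C. Release of parent anthraquinone monitored by HPLC, and half-life derived.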

[4] = tested on: HeLa; assay: Cytotoxicity against human HeLa cells assessed as reduction in cell viability by WST8 assay; type: functional, cell-based
How it was run: (§2)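 WST-8 viability read-out in HeLa cells and in an in-house established wild-type p53 leukemia line (EU-1). IC50 derived from the concentration–response data.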

[5] = Prodrug conversion assessed as porcine pancreas Kallikrein-mediated compound hydrolysis by measuring half life by HPLC analysis; type: ADME, Sus scrofa; conditions: pig; how it was run: as §1
[6] = Cytotoxicity against human EU1 cells assessed as reduction in cell viability by WST8 assay; type: functional, cell-based; conditions: EU-1; how it was run: as §2
[7] = Prodrug conversion in cell culture media assessed as half life; type: physicochemical
[8] = biological target: E3 ubiquitin-protein ligase Mdm2 (Homo sapiens) (UniProt Q00987); assay: Induction of MDM2 degradation in human EU1 cells assessed as upregulation of p53 protein expression at 1 uM incubated for 4 to 8 hrs by Western blot analysis; type: cell-based
How it was run: (§3)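 EU-1 is an in-house established leukemia line carrying wild-type p53. Cells were exposed across a series of concentrations and incubation times, then lysed. MDM2 and p53 protein levels were read by Western blot.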

[9] = biological target: E3 ubiquitin-protein ligase Mdm2 (Homo sapiens) (UniProt Q00987); assay: Induction of MDM2 degradation in human EU1 cells assessed as downregulation of MDM2 protein expression at 0.8 uM incubated for 15 hrs by Western blot analysis; type: cell-based; how it was run: as §3
[10] = biological target: E3 ubiquitin-protein ligase Mdm2 (Homo sapiens) (UniProt Q00987); assay: Induction of MDM2 degradation in human EU1 cells assessed as upregulation of p53 protein expression at 0.8 uM incubated for 15 hrs by Western blot analysis; type: cell-based; how it was run: as §3
[11] = biological target: E3 ubiquitin-protein ligase Mdm2 (Homo sapiens) (UniProt Q00987); assay: Induction of MDM2 degradation in human EU1 cells assessed as downregulation of MDM2 protein expression incubated for 15 hrs by Western blot analysis; type: cell-based; how it was run: as §3
[12] = biological target: E3 ubiquitin-protein ligase Mdm2 (Homo sapiens) (UniProt Q00987); assay: Induction of MDM2 degradation in human EU1 cells assessed as upregulation of p53 protein expression incubated for 15 hrs by Western blot analysis; type: cell-based; how it was run: as §3
[13] = biological target: E3 ubiquitin-protein ligase Mdm2 (Homo sapiens) (UniProt Q00987); assay: Induction of MDM2 degradation in human EU1 cells assessed as upregulation of p53 protein expression at 1 uM by Western blot analysis; type: cell-based; conditions: TDE = time-dependent effect; how it was run: as §3
[14] = biological target: E3 ubiquitin-protein ligase Mdm2 (Homo sapiens) (UniProt Q00987); assay: Induction of MDM2 degradation in human EU1 cells assessed as downregulation of MDM2 protein expression at 1 uM by Western blot analysis; type: cell-based; conditions: TDE = time-dependent effect; how it was run: as §3
[15] = biological target: E3 ubiquitin-protein ligase Mdm2 (Homo sapiens) (UniProt Q00987); assay: Induction of MDM2 degradation in human EU1 cells assessed as downregulation of MDM2 protein expression at 1 uM incubated for 4 to 16 hrs by Western blot analysis; type: cell-based; how it was run: as §3
[16] = Prodrug conversion in none-denaturated human EU1 cell lysates assessed as N-[4,5-bis(2-hydroxyethoxy)-9,10-dioxo-2-anthryl]-2-chloro-acetamide release measured within 15 mins by HPLC analysis; type: ADME, subcellular, Lysate; conditions: 0.25 h
How it was run: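 Prodrug incubated with non-denatured lysate of EU-1 cells, an in-house wild-type p53 leukemia line, to assess activation by cellular components. Read-out was cleavage of the amino acid ester bond releasing the parent anthraquinone, followed over time.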

[17] = PBS buffer, read-out: solubility

E3 ubiquitin-protein ligase Mdm2 (Homo sapiens), sequence (Q00987 whole entry, looked up): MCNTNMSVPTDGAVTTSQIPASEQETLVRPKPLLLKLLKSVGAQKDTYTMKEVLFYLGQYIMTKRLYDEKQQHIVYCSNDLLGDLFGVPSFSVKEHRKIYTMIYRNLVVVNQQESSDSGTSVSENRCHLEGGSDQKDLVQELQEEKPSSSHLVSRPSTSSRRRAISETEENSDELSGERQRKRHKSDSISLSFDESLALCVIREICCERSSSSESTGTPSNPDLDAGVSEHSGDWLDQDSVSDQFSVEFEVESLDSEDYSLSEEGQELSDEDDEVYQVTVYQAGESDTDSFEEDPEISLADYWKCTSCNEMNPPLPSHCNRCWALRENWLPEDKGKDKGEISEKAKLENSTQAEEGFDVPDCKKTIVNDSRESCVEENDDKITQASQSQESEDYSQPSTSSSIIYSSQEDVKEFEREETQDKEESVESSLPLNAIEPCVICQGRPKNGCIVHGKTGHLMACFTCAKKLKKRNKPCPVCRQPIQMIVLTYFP

Row | Structure (SMILES) | solubility [1, 17] [mg/mL] | t1/2 [2] [min] | t1/2 [3] [min] | IC50 [4] [µM] | t1/2 [5] [min] | IC50 [6] [µM] | solubility ([1]; buffer) [mg/mL] | t1/2 [7] [min] | Activity [8] | Activity [9] | Activity [10] | Activity [11] | Activity [12] | Activity [13] | Activity [14] | Activity [15] | Drug metabolism [16]
1 | CC(C)C[C@H](N)C(=O)OCCOc1cccc2c1C(=O)c1c(OCCOC(=O)[C@@H](N)CC(C)C)cc(NC(=O)CCl)cc1C2=O.Cl | > 100 | 127.7 | 2.5 | 2.8 | 39.6 | 1.17 | – | – | – | – | – | – | – | – | – | – | –
2 | Cl.NCCCC[C@H](N)C(=O)OCCOc1cccc2c1C(=O)c1c(OCCOC(=O)[C@@H](N)CCCCN)cc(NC(=O)CCl)cc1C2=O | > 100 | 140.8 | 44.2 | 10.7 | 2.4 | 1.28 | – | – | – | – | – | – | – | – | – | – | –
3 | Cl.N[C@@H](Cc1ccc(O)cc1)C(=O)OCCOc1cccc2c1C(=O)c1c(OCCOC(=O)[C@@H](N)Cc3ccc(O)cc3)cc(NC(=O)CCl)cc1C2=O | > 100 | 70.6 | 1.7 | 5.4 | 6.5 | 1.27 | – | – | – | – | – | – | – | – | – | – | –
4 | O=C(CCl)Nc1cc(O)c2c(c1)C(=O)c1cccc(O)c1C2=O | – | – | – | – | – | – | 0.0085 (≈ 25.6 µM) | – | – | – | – | – | – | – | – | – | –
5 | Cl.NCC(=O)OCCOc1cccc2c1C(=O)c1c(OCCOC(=O)CN)cc(NC(=O)CCl)cc1C2=O | > 100 | 31.5 | 10.1 | 3.66 | 35.9 | 1.1 | – | 19.3 | – | – | – | – | – | – | – | – | –
6 | C[C@H](N)C(=O)OCCOc1cccc2c1C(=O)c1c(OCCOC(=O)[C@H](C)N)cc(NC(=O)CCl)cc1C2=O.Cl | > 100 | 100.9 | 6.2 | 8.21 | 24.7 | 1.66 | – | – | – | – | – | – | – | – | – | – | –
7 | CSCC[C@H](N)C(=O)OCCOc1cccc2c1C(=O)c1c(OCCOC(=O)[C@@H](N)CCSC)cc(NC(=O)CCl)cc1C2=O.Cl | > 100 | 44.8 | 3.7 | 7.07 | 12 | 1.24 | – | – | – | – | – | – | – | – | – | – | –
8 | O=C(CCl)Nc1cc(OCCO)c2c(c1)C(=O)c1cccc(OCCO)c1C2=O | – | – | – | 3.76 | – | 0.89 | 0.06 (≈ 143 µM) | – | Active | Active | Active | Dose-dependent effect | Dose-dependent effect | Tde | Tde | Active | –
9 | Cl.N=C(N)NCCC[C@H](N)C(=O)OCCOc1cccc2c1C(=O)c1c(OCCOC(=O)[C@@H](N)CCCNC(=N)N)cc(NC(=O)CCl)cc1C2=O | > 100 | 187.1 | 63 | 13 | 0.2 | 2.07 | – | – | – | – | – | – | – | – | – | – | –
10 | Cl.NC(=O)CC[C@H](N)C(=O)OCCOc1cccc2c1C(=O)c1c(OCCOC(=O)[C@@H](N)CCC(N)=O)cc(NC(=O)CCl)cc1C2=O | > 100 | 137.1 | 73 | 12.3 | 66.9 | 1.45 | – | – | – | – | – | – | – | – | – | – | –
11 | Cl.N[C@@H](Cc1ccccc1)C(=O)OCCOc1cccc2c1C(=O)c1c(OCCOC(=O)[C@@H](N)Cc3ccccc3)cc(NC(=O)CCl)cc1C2=O | – | 73.7 | 1 | 5.64 | 6.5 | 1.23 | 703 | – | – | – | – | – | – | – | – | – | –
12 | CC(C)[C@H](N)C(=O)OCCOc1cccc2c1C(=O)c1c(OCCOC(=O)[C@@H](N)C(C)C)cc(NC(=O)CCl)cc1C2=O.Cl | > 100 | 147.7 | 25.3 | 4.15 | 126.3 | 1.08 | – | – | – | – | – | – | – | – | – | – | Metabolite_Detected
13 | Cl.N[C@@H](CCC(=O)O)C(=O)OCCOc1cccc2c1C(=O)c1c(OCCOC(=O)[C@@H](N)CCC(=O)O)cc(NC(=O)CCl)cc1C2=O | > 100 | 268.6 | 117.9 | 9.11 | 110 | 3.21 | – | 156.1 | – | – | – | – | – | – | – | – | –
14 | CC[C@H](C)[C@H](N)C(=O)OCCOc1cccc2c1C(=O)c1c(OCCOC(=O)[C@@H](N)[C@@H](C)CC)cc(NC(=O)CCl)cc1C2=O.Cl | > 100 | 154.5 | 24.3 | 5.75 | 48.4 | 1.14 | – | – | – | – | – | – | – | – | – | – | –
